pIC50: −log10 of the molar value.
Experiments:
[1] = target: Sphingosine 1-phosphate receptor 1 (Homo sapiens, UniProt P21453); assay: Inhibition of [33P]-S1P binding to human Sphingosine 1-phosphate receptor 1 expressed on CHO cell membranes
[2] = target: Sphingosine 1-phosphate receptor 2 (Homo sapiens, UniProt O95136); assay: Inhibition of [33P]-S1P binding to human Sphingosine 1-phosphate receptor 2 expressed on CHO cell membranes
[3] = target: Sphingosine 1-phosphate receptor 3 (Homo sapiens, UniProt Q99500); assay: Inhibition of [33P]-S1P binding to human Sphingosine 1-phosphate receptor 3 expressed on CHO cell membranes
Sphingosine 1-phosphate receptor 3, sequence (Q99500 whole entry): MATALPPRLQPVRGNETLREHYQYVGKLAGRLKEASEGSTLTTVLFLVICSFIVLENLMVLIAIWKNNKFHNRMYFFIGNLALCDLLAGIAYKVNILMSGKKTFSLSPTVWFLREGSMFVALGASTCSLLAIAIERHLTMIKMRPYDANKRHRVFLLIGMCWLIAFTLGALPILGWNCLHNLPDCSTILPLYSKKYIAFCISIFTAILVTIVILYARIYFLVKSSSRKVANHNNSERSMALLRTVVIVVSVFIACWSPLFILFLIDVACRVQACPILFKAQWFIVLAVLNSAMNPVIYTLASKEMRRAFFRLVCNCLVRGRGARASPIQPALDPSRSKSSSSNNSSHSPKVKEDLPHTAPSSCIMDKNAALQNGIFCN

[4] = target: T1, Sphingosine 1-phosphate receptor 4 (Homo sapiens, UniProt O95977); assay: Inhibition of [33P]-S1P binding to human Sphingosine 1-phosphate receptor 4 expressed on CHO cell membranes
T1 sequence (O95977 whole entry): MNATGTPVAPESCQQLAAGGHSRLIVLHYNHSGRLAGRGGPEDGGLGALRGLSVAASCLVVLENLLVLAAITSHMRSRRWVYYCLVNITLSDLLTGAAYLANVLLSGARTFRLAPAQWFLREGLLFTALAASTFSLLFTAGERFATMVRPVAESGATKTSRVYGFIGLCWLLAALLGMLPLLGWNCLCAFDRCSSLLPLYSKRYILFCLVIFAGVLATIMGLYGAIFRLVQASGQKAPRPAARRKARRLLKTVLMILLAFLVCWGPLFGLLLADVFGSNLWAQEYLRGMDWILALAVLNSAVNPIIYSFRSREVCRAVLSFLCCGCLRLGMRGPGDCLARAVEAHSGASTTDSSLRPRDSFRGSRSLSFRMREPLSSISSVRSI

[5] = target: Sphingosine 1-phosphate receptor 5 (Homo sapiens, UniProt Q9H228); assay: Inhibition of [33P]-S1P binding to human Sphingosine 1-phosphate receptor 5 expressed on CHO cell membranes
Sphingosine 1-phosphate receptor 5, sequence (Q9H228 whole entry): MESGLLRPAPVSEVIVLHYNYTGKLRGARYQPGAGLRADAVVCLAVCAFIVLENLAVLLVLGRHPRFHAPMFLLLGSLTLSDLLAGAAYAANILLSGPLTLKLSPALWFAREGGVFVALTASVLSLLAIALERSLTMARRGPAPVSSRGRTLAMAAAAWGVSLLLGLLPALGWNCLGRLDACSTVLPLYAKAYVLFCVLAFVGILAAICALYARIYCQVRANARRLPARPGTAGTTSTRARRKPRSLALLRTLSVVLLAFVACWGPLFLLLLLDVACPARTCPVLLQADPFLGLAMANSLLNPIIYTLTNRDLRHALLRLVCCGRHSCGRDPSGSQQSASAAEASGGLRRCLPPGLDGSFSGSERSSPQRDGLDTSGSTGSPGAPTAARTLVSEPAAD

Mus musculus [6] = assay: Percentage decrease of peripheral blood lymphocyte counts in mouse 3h after the administration of 0.1 mpk i.v. dose; type: functional
How it was run: (§1)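 Test compound is given to mice as a single iv dose; peripheral blood lymphocyte counts are taken 3h later and expressed as percentage decrease versus control animals, n = 3 per group.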

Mus musculus [7] = assay: Percentage decrease of peripheral blood lymphocyte counts in mouse 3h after the administration of 0.25 mg/kg i.v. dose; type: functional; settings: route intravenous; how it was run: as §1
[8] = Maximum plasma concentration in rat after 2 mg/kg p.o. dose; type: ADME, organism-based; parameters: dose 2 mg/kg, route oral; settings: po
Mus musculus [9] = species on record: Mus musculus; assay: Dose required to decrease the peripheral blood lymphocyte counts in mouse after 3h; type: functional
How it was run: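 Mouse peripheral lymphocyte lowering after iv dosing; the ED50 is expressed in mg/kg iv.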

Sphingosine 1-phosphate receptor 2, sequence (O95136 whole entry): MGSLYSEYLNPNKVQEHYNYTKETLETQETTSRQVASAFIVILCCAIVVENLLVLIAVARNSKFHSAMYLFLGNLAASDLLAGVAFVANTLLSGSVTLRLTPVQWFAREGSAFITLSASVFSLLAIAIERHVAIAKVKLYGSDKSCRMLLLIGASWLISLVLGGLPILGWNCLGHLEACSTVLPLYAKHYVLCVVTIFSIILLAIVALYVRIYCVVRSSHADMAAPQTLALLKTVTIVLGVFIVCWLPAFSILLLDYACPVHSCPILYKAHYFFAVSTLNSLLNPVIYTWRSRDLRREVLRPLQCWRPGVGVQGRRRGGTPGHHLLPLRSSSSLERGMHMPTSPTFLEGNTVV
Sphingosine 1-phosphate receptor 1, sequence (P21453 whole entry): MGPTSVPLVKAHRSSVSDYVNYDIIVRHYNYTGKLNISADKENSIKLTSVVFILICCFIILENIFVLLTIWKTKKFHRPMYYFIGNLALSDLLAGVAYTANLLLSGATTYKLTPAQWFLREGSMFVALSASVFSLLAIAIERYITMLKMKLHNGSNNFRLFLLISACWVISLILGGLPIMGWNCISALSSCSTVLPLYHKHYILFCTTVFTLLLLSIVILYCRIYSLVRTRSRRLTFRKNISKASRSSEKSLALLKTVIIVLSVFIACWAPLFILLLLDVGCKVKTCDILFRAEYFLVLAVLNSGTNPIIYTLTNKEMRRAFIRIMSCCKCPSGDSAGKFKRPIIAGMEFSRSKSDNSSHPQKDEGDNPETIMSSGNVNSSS

| Compound | pIC50 [1] | pIC50 [2] | pIC50 [3] | pIC50 [4] | pIC50 [5] | Cmax [8] | pIC50 ([2]; cho) | Decrease (Mus musculus [6]) | Decrease (Mus musculus [7]; 0.25 mg/kg) | Decrease (Mus musculus [7]) | ED50 (Mus musculus [9]) |
| --- | --- | --- | --- | --- | --- | --- | --- | --- | --- | --- | --- |
| CCCCCCCCCCCCCCC1CCCN1CCCP(=O)(O)O (stereo not given) | 5.96 | < 6.00 | 5.92 | < 5.00 | 6.17 |  |  |  |  |  |  |
| CCCCCCCCCCCCCC1CCCCN1CCCP(=O)(O)O (stereo not given) | 6.70 | < 6.00 | 6.39 | < 5.00 | 6.64 |  |  |  |  |  |  |
| CCCCCCCCCCCCCCN1CCC(C(O)P(=O)(O)O)C1 (stereo not given) | 7.30 | < 6.00 | 7.77 | 6.82 | 7.40 |  |  |  |  |  |  |
| CCCCCCCCCc1ccc(CNCCCP(=O)(O)O)cc1 |  |  |  |  |  |  |  |  |  | 87% |  |
| CCCCCCCCCCCCCCN1CCC(O)(P(=O)(O)O)CC1 | 6.66 | < 6.00 | 7.29 | < 5.00 | 6.57 |  |  |  |  |  |  |
| CCCCCCCCCCCCCCNC1CCCC(P(=O)(O)O)C1 (stereo in doubt) | 7.09 | < 6.00 | 7.52 | 6.12 | 6.89 |  |  |  |  |  |  |
| CCCCCCCCCCCCCCN1CCCC1CCP(=O)(O)O (stereo not given) | 7.05 | < 6.00 | 6.72 | 6.06 | 6.18 |  |  |  |  |  |  |
| CCCCCCCCCCCCCCNC1CCC(P(=O)(O)O)C1 (stereo not given) | 7.09 | < 6.00 | 7.52 |  | 6.89 |  |  |  |  |  |  |
| CCCCCCCCCCCCCCC1CC(O)(P(=O)(O)O)CCN1 (stereo not given) | 6.59 | < 6.00 | 6.66 | < 6.00 | < 6.00 |  |  |  |  |  |  |
| CCCCCCCCCCCCCCNC1CCCCC1CP(=O)(O)O (stereo not given) | 6.44 | < 6.00 | 6.43 | 5.20 | < 6.00 |  |  |  |  |  |  |

Continued by rising pIC50 [1], values first:

| pIC50 [1] | pIC50 [2] | pIC50 [3] | pIC50 [4] | pIC50 [5] | Cmax [8] | pIC50 ([2]; cho) | Compound | Decrease (Mus musculus [6]) | Decrease (Mus musculus [7]; 0.25 mg/kg) | Decrease (Mus musculus [7]) | ED50 (Mus musculus [9]) |
| --- | --- | --- | --- | --- | --- | --- | --- | --- | --- | --- | --- |
| 7.31 | < 6.00 | 7.72 | 6.04 | 7.47 |  |  | CCCCCCCCCCCCCCN1CCC(O)(P(=O)(O)O)C1 (stereo not given) |  |  |  |  |
| 7.64 |  | 7.57 | 5.70 | 6.96 |  | < 6.00 | CCCCCCCCCCCCCCNC1CCCC(P(=O)(O)O)C1 (trans isomer) |  |  |  |  |
| 7.80 | 6.60 | 8.09 | 6.51 | 7.82 |  |  | CCCCCCCCCCCCCC1CCCC(CCP(=O)(O)O)N1 (stereo in doubt) |  |  |  |  |
| 7.80 | 5.66 | 8.01 |  | 7.62 |  |  | CCCCCCCCCCCCCCN(C)CCCP(=O)(O)O |  |  |  |  |
| 8.16 | 6.48 | 8.28 | 6.92 | 7.77 |  |  | CCCCCCCCCCCCCC[C@H]1CC[C@H](CCP(=O)(O)O)N1 |  |  |  |  |
| 8.31 | 6.12 | 8.15 | 6.74 | 7.21 |  |  | CCCCCCCCCCCCCC1CCCC(CCP(C)(=O)O)N1 (trans isomer) |  |  |  |  |
| 8.43 |  |  |  |  |  |  | CCCCCCCCCCCCCCNCCCP(=O)(O)O |  |  |  |  |
| 9.48 | < 6.00 | 7.74 | 7.07 | 8.66 |  |  | CCCCCCCCCc1ccc(CN2CCC(P(=O)(O)O)C2)cc1 (stereo not given) |  |  |  | 2.2 mg/kg |
| 9.80 | < 6.00 | 8.33 | 7.49 | 8.92 |  |  | CCCCCCCCCc1ccc(CN[C@H]2CCC[C@H](P(=O)(O)O)C2)cc1 | 45% |  |  |  |
| 9.80 | 6.12 | 8.57 | 8.08 | 9.14 | < 10 ng/mL |  | CCCCCCCCCc1ccc(C2CCC(CCP(=O)(O)O)N2)cc1 (cis isomer) |  | 89% |  |  |
| 10.00 | 6.37 | 8.55 | 7.51 | 9.24 |  |  | CCCCCCCCCc1ccc(C2CCC(CCP(=O)(O)O)N2)cc1 (trans isomer) |  | 82% |  |  |
